Test results as given in ChEMBL document CHEMBL1130423, “Design, synthesis, and biological evaluation of new growth inhibitors of Trypanosoma cruzi (epimastigotes)” (J Med Chem, 1997).

Test system: Trypanosoma cruzi
Test: Inhibitory concentration against Trypanosoma cruzi (epimastigotes)
Format: functional, organism-based
Summary of the method: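 T. cruzi epimastigotes (Y strain) grown at 28 °C in brain-heart infusion (37 g/L) medium with hemin chlorohydrate (20 mg/L) and 10% newborn calf serum. Initial inoculum 2-3 × 10^6 cells/mL, counted in a Neubauer chamber. Each drug tested at four concentrations with a drug-free control per group. Growth read as absorbance at 600 nm against medium blank. Percent inhibition taken from the start-to-end absorbance change relative to control.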

Row | IC50 | Structure (SMILES)
1 | 218 µM | COc1ccc(OCCOC2CCCCO2)cc1 (stereo not given)
2 | > 350 µM | CCNC(=O)OC(C)COc1ccc(OC)cc1 (stereo not given)
3 | 129 µM | C=CCOc1ccc(C(=O)c2ccccc2)cc1
4 | > 500 µM | OC(c1ccccc1)c1ccc(OCCOC2CCCCO2)cc1 (stereo not given)
5 | 142 µM | OC(COc1ccc(Oc2ccccc2)cc1)COC1CCCCO1 (stereo not given)
6 | > 350 µM | CCNC(=O)OCCCOc1ccc(OC)cc1
7 | > 500 µM | COc1ccc(OCC(C)O)cc1 (stereo not given)
8 | 260 µM | C=COC(=O)OCCCOc1ccc(Oc2ccccc2)cc1
9 | 209 µM | C=CCOc1ccc(OC)cc1 [1-allyloxy-4-methoxybenzene]
10 | > 300 µM | CCNC(=O)OCCOc1ccc(C(=O)c2ccccc2)cc1
11 | 147 µM | CCNC(=O)OC/C=C(\C)CC/C=C(\C)CCC=C(C)C
12 | 68 µM | CC(C)=CCC/C(C)=C/COC1CCCCO1 (stereo not given)
13 | 78 µM | CC(C)=CCC/C(C)=C/CC/C(C)=C/COC1CCCCO1 (stereo not given)
14 | 138 µM | c1ccc(Oc2ccc(OCCOC3CCCCO3)cc2)cc1 (stereo not given)
15 | > 400 µM | O=C(c1ccccc1)c1ccc(OCCO)cc1
16 | > 500 µM | C=COC(=O)OC/C=C(\C)CC/C=C(\C)CCC=C(C)C
17 | > 300 µM | COc1ccc(OCCCOC2CCCCO2)cc1 (stereo not given)
18 | > 240 µM | C=COC(=O)OC(C)COc1ccc(Oc2ccccc2)cc1 (stereo not given)
19 | > 500 µM | COc1ccc(OCCO)cc1
20 | > 300 µM | CCNC(=O)OCCOc1ccc(OC)cc1
21 | 268 µM | O=C(c1ccccc1)c1ccc(OCCOC2CCCCO2)cc1 (stereo not given)
22 | 270 µM | OCC(O)COc1ccc(Oc2ccccc2)cc1 (stereo not given)
23 | 176 µM | CCNC(=O)OC/C=C(\C)CCC=C(C)C
24 | 233 µM | CCNC(=O)OCC(O)COc1ccc(Oc2ccccc2)cc1 (stereo not given)
25 | 210 µM | CCSC(=O)OC/C=C(\C)CC/C=C(\C)CCC1OC1(C)C (stereo not given)
